Results on 11 compounds are retold here after ChEMBL document CHEMBL4229335 (Eur J Med Chem, 2018).

In series [1] the test system is Bel7402/5-FU. The series is described as follows: Antiproliferative activity against human Bel7402/5-FU cells after 72 hrs by MTT assay. In kind it is functional, cell-based. In a few lines: (§1)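 MTT assay with 72 h exposure to graded concentrations in triplicate. MTT solution then DMSO were added, followed by 10 min at room temperature, with absorbance read at 490 nm. IC50 is reported as the mean of three independent experiments. 5-FU served as positive control.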
On the technique in general: Formazan colour is commonly taken as a measure of viable cells.

Series [2] has as its system HL-60. The series is described as follows: Antiproliferative activity against human HL60 cells after 72 hrs by MTT assay. The settings on record: HL-60, 72 h. In kind it is functional, cell-based. In a few lines: as §1
In series [3] the test system is PC-3. The series is described as follows: Antiproliferative activity against human PC3 cells after 72 hrs by MTT assay. Format: functional, cell-based. As to conditions: PC-3, 72 h. In a few lines:
as §1

In series [4] the test system is L02. Briefly: Antiproliferative activity against human LO2 cells after 72 hrs by MTT assay. In kind it is cell-based. The settings on record: L02, 72 h. The essentials:
as §1

Series [5] has as its system Bel-7402. Briefly: Antiproliferative activity against human Bel7402 cells after 72 hrs by MTT assay. The settings on record: Bel-7402, 72 h. In kind it is functional, cell-based. The essentials:
as §1

Series [6] can be described thus: Selectivity index, ratio of IC50 for human LO2 cells to IC50 for human Bel7402 cells. In kind it is toxicity. As to conditions: LO2 cells versus Bel7402 cells, read-out: Ratio IC50. The essentials:
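SI was calculated as IC50 in L-02 normal liver cells divided by IC50 in Bel-7402 cells, both from the 72 h MTT assay.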

`O=c1[nH]cc(F)c(=O)[nH]1` [FLUOROURACIL] yielded an IC50 in series [1] of over 80 µM.

Regarding `C=C1C(=O)[C@@]23C(=O)O[C@H]4CCC(C)(C)[C@H]5C(=O)OC[C@@]45[C@@H]2CC[C@@H]1[C@H]3OC(=O)CCC(=O)N[C@@H](Cc1ccc(N(CCCl)CCCl)cc1)C(=O)OC`, the IC50 was 18.5 µM in series [2]; over 100 µM in series [3]; over 100 µM in series [4]; 6.5 µM in series [5]; 12.8 µM in series [1].

`C=C1C(=O)[C@@]23C(=O)O[C@H]4CCC(C)(C)[C@H]5C(=O)OC[C@@]45[C@@H]2CC[C@@H]1[C@H]3O`: the IC50 is 20.6 µM in series [2], 22.6 µM in series [3], 25.5 µM in series [4] and 19.6 µM in series [1]. The selectivity ratio in series [6] amounted to 1.6.

Consider `C=C1C(=O)[C@@]23C(=O)O[C@H]4CCC(C)(C)[C@H]5C(=O)OC[C@@]45[C@@H]2CC[C@@H]1[C@H]3OC(=O)c1ccc(N(CCCl)CCCl)cc1`, for which the IC50 stood at 5.57 µM in series [2]; 7.03 µM in series [3]; 62.8 µM in series [4]; 1.6 µM in series [5]; 2.9 µM in series [1]. The selectivity ratio in series [6] was determined as 39.3.

As for `O=C(O)CCCc1ccc(N(CCCl)CCCl)cc1` [CHLORAMBUCIL], the IC50 in series [4], in series [5] and in series [1] was over 100 µM each time.

Regarding `C=C1C(=O)[C@@]23C(=O)O[C@H]4CCC(C)(C)[C@H]5C(=O)OC[C@@]45[C@@H]2CC[C@@H]1[C@H]3OC(=O)CCCc1ccc(N(CCCl)CCCl)cc1`, the IC50 in series [2] came out at 9.94 µM; in series [3] it was 5.5 µM; in series [4] it was 49.8 µM; in series [5] it was 3.06 µM; in series [1], 15.6 µM. For the same compound, the selectivity ratio in series [6] is 16.3.

Regarding `C=C1C(=O)[C@@]23C(=O)O[C@H]4CCC(C)(C)[C@H]5[C@H](OC(=O)CCC(=O)N[C@@H](Cc6ccc(N(CCCl)CCCl)cc6)C(=O)OC)OC[C@@]45[C@@H]2CC[C@@H]1[C@H]3OC(=O)CCC(=O)N[C@@H](Cc1ccc(N(CCCl)CCCl)cc1)C(=O)OC`, the IC50 is 17.6 µM in series [2]; over 100 µM in series [3]; over 100 µM in series [4]; 5.73 µM in series [5]; 7.93 µM in series [1].

For the compound `COC(=O)[C@H](Cc1ccc(N(CCCl)CCCl)cc1)NC(=O)CCC(=O)O`, the IC50 in series [2] was 12.4 µM; in series [3], 57.3 µM; in series [4], 68.6 µM; in series [5], 46.5 µM; in series [1], over 100 µM. In addition, the selectivity ratio in series [6] turned out to be 1.5.

Regarding `C=C1C(=O)[C@@]23C(=O)O[C@H]4CCC(C)(C)[C@H]5[C@H](O)OC[C@@]45[C@@H]2CC[C@@H]1[C@H]3OC(=O)CCCc1ccc(N(CCCl)CCCl)cc1`, the IC50 was found to be 6.35 µM in series [2]; 7.32 µM in series [3]; 69.9 µM in series [4]; 2.08 µM in series [5]; 8.49 µM in series [1]. The selectivity ratio in series [6] is 33.6.

Turning to `C=C1C(=O)[C@]23[C@H](O)[C@H]1CC[C@H]2[C@@]12CO[C@]3(O)[C@@H](O)[C@@H]1C(C)(C)CC[C@@H]2O` [ORIDONIN], the concentration for half-maximal inhibition (IC50) in series [2] was determined as 14.3 µM; in series [3], 11 µM; in series [4], 18.9 µM; in series [5], 7.36 µM; in series [1], 10.5 µM. The selectivity ratio in series [6] was 2.6.

For the compound `C=C1C(=O)[C@@]23C(=O)O[C@H]4CCC(C)(C)[C@H]5[C@H](O)OC[C@@]45[C@@H]2CC[C@@H]1[C@H]3O`, the IC50 came out at 28.1 µM in series [2]; 30.6 µM in series [3]; 27.1 µM in series [4]; 32.1 µM in series [5]; 44.3 µM in series [1]. The selectivity ratio in series [6] came out at 0.8.

In general, IC50 refers to the midpoint of a concentration-inhibition curve. The low end stands for greater potency, the high end for weaker potency.
